For test [1], the system named is Triticum aestivum. The test is described as follows: Growth inhibition of Triticum aestivum L. cv. Duro at 1 mM after 24 hrs by coleoptile assay. Type of test: functional, organism-based. In a few lines:
(§1)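 Etiolated wheat coleoptile sections (apical 2 mm discarded, next 4 mm used; cut under green safelight), tested at 10^-3 to 10^-6 M from DMSO stock (max 0.1% DMSO final) in phosphate–citrate buffer pH 5.6 with 2% sucrose. Five sections per tube, three tubes per dilution, duplicated. Tubes rotated at 0.25 rpm, 24 h, 22 °C, dark. Lengths from digitized images. Reported as % difference from parallel control; Welch's test.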

Test [2] relates to Lactuca sativa. Briefly: Phytotoxicity against Lactuca sativa L. assessed as inhibition of root growth at 0.5 mM to 50 uM relative to control. Type of test: functional, organism-based. In a few lines:
(§2)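 Seeds on filter paper in Petri dishes with 10^-2 M MES buffer, pH 6.0. Test concentrations 5×10^-4, 10^-4, 5×10^-5 and 10^-5 M, made by diluting DMSO solutions at 5 μL/mL buffer. Dishes sealed and kept at 25 °C in the dark: lettuce and tomato 5 days, onion 7 days. Plants frozen at -10 °C for 24 h before measurement. Root and shoot length recorded automatically and compared with buffer/DMSO control.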

In test [3] the test system is Lactuca sativa. Briefly: Phytotoxicity against Lactuca sativa L. assessed as inhibition of shoot growth at 0.5 mM to 50 uM relative to control. Type of test: functional, organism-based. In a few lines: as §2
Test [4] relates to Solanum lycopersicum. The test is described as follows: Phytotoxicity against Lycopersicon esculentum Will assessed as inhibition of shoot development at 0.5 mM relative to control. Type of test: functional. In a few lines: as §2
In test [5] the test system is Allium cepa. The test is described as follows: Phytotoxicity against Allium cepa assessed as inhibition of root growth at 0.5 mM relative to control. Type of test: functional. In a few lines:
as §2

The test system of test [6] is Triticum aestivum. Briefly: Growth stimulation of Triticum aestivum L. cv. Duro at <1 mM after 24 hrs by coleoptile assay. Type of test: functional, organism-based. In outline: as §1
The test system of test [7] is Triticum aestivum. The test is described as follows: Growth inhibition of Triticum aestivum L. cv. Duro after 24 hrs by coleoptile assay. Type of test: functional, organism-based. In a few lines: as §1
Test [8] has as its system Triticum aestivum. The test is described as follows: Growth inhibition of Triticum aestivum L. cv. Duro at 1 uM after 24 hrs by coleoptile assay. Type of test: functional. In outline:
as §1

Test [9] deals with Solanum lycopersicum. The test is described as follows: Phytotoxicity against Lycopersicon esculentum Will assessed as inhibition of root growth at 0.5 mM to 50 uM relative to control. Type of test: functional. In outline: as §2
Test [10] deals with Allium cepa. Briefly: Phytotoxicity against Allium cepa assessed as inhibition of shoot growth at 0.5 mM relative to control. Type of test: functional. In a few lines:
as §2

Molecules are shown by their SMILES. The source made the active and inactive calls. The rule behind the calls is not given here.

Data on seven compounds can be found in ChEMBL document CHEMBL1157946, “Sesquiterpene lactones as allelochemicals” (J Nat Prod, 2006).

In the test with Triticum aestivum [1], `C=C1C(=O)O[C@@H]2[C@H]3C(C)=CC[C@H]3[C@](C)(O)C[C@@H](OC(=O)/C(C)=C\C)[C@@H]12` gave an IC50 of 150 µM and an inhibition at 1000 µM of 98%.

Turning to `C=C1C(=O)O[C@H]2/C=C(/CO)C(=O)/C=C/[C@@](C)(O)C[C@@H](OC(=O)/C(C)=C\C)[C@@H]12`, the outcome in the test with Lactuca sativa [2] and with Lactuca sativa [3] was Active. Moreover, the values for the inhibition at 500 µM in the test with Solanum lycopersicum [4] and with Allium cepa [5] were 20% and 54%, respectively.

As for `C=C1C(=O)O[C@H]2[C@H]1[C@H](OC(=O)/C(C)=C\C)C[C@@]1(C)[C@H](O)C[C@H](O)C(=C)[C@@H]21`, the outcome in the test with Triticum aestivum [6] was Active.

Take `C=C1C(=O)O[C@@H]2[C@H]3C(CO)=CC[C@H]3C(=C)CC[C@@H]12` [ANNUOLIDE A]: the inhibition at 1000 µM in the test on Triticum aestivum [1] amounted to 90%. Besides, 370 µM corresponded to half-maximal inhibition with Triticum aestivum [7] (Triticum aestivum, 24 h) (IC50). The inhibition at 1 µM with Triticum aestivum [8] amounted to 35%.

`C=C1C(=O)O[C@@H]2[C@H]3C(C)=C[C@H](O)[C@H]3[C@](C)(O)C[C@@H](OC(=O)/C(C)=C\C)[C@@H]12` [ANNUOLIDE H]: the “inhibition (INH)” value with Triticum aestivum [7] is on record as 82%.

Take `C=C1C(=O)O[C@H]2[C@H]1[C@H](OC(=O)/C(C)=C\C)C[C@]1(C)C=CC(=O)C(=C)[C@H]2O1` [HELIVYPOLIDE F]: the outcome with Triticum aestivum [1], in the test on Lactuca sativa [2] and in the test on Lactuca sativa [3] was Active. For the same compound, the “inhibition (INH)” value with Solanum lycopersicum [9] was determined as 32%. Besides, the values for the inhibition at 500 µM with Solanum lycopersicum [4], in the test with Allium cepa [5] and with Allium cepa [10] were 20%, 54% and 20%, respectively.

`C=C1C(=O)O[C@@H]2/C=C(/CO)[C@@]3(O)CC[C@@](C)(C[C@@H](OC(=O)/C(C)=C\C)[C@@H]12)O3` [NIVEUSIN B] came in with an inhibition at 1000 µM in the test on Triticum aestivum [1] of 92%. For the same compound, the inhibition at 500 µM in the test on Solanum lycopersicum [4] was 20%.
